Assay results of several laboratories.
Lines come from different studies, so protocols differ.
Target: cGMP-dependent protein kinase 2 (PRKG2, Homo sapiens, UniProt Q13237)

CC(C)(C)c1nc2c(s1)c1nc(N)ncc1c1ccc(NS(=O)(=O)c3c(F)cccc3F)c(F)c12
remaining activity (enzyme activity, inhibitor, radiometric; 1 µM): 102%

Cc1ccc(C(=O)NCc2ccsc2)cc1C#Cc1cn(C(C)C)c2ncnc(N)c12
activity vs control (enzyme activity, inhibitor; 1 µM): 112%

C[C@H]1CCN(c2nccc(-c3cnn4ncccc34)n2)C1
remaining binding (binding; 1 µM): 80%

O=C1NC(=O)c2cc(Nc3ccc(F)cc3)c(Nc3ccc(F)cc3)cc21
remaining signal (cell-free assay; 0.5 µM): 83.3%

Cn1cnc(Br)c1C1=CN(c2ncnc3[nH]cnc23)CCS1
inhibition (enzyme activity, inhibitor, radiometric; 2 µM): 91.7%

COc1cc(Cl)c(C(=O)N[C@@H](CN[C@H]2CC[C@@H](N)CC2)Cc2ccc(C#N)cc2)cc1-c1ccc(CN[C@H](C)c2ccc(C)cc2)o1
remaining activity (enzyme activity, inhibitor; 1 µM): 98%

C[C@H](c1cccc(C#N)c1)n1cc(Cl)cc(C(N)=O)c1=N
remaining binding (cell-free assay, competition with immobilised ligand; 1 µM): 97%

Nc1nc(Nc2ccc(S(N)(=O)=O)cc2)nn1C(=O)c1c(F)cccc1F
remaining signal (cell-free assay; 0.5 µM): 92.2%

N#CC1(c2ccccn2)CCN(Cc2cc(C(=O)N3CCCC3)c(=O)n3ccccc23)CC1
remaining binding (cell-free assay, competition with immobilised ligand; 1 µM): 100%

CN(C)C1CCN(CC#Cc2nn(C3CCCC3)c3nc(NCc4ccccc4)ncc23)C1 (stereo not drawn)
inhibition (enzyme activity, inhibitor, FRET; 1 µM): 6%

COc1cc2ncnc(Nc3ccc(Oc4ccccc4)c(C)c3C)c2cc1OC
inhibition (enzyme activity, inhibitor; 1 µM): 2%

O=C(Nc1cnn(-c2csc(C(=O)NC3COC3)c2)c1)Nc1ccccc1Cl
remaining activity (enzyme activity, inhibitor; 5 µM): 101%

Cc1cc(-n2nc(Cc3cc(F)cc(C(F)(F)F)c3)nc2C)ccc1C(N)=O
remaining binding (cell-free assay, competition with immobilised ligand; 1 µM): 86%

O=C1Nc2ccc(Cl)cc2C1=Cc1cc(Cl)c(O)c(Cl)c1
remaining signal (cell-free assay; 0.5 µM): 97%

COc1cccc(CNC(=O)c2nc3scc(COCc4ccc(C(=O)O)cc4)c3c(=O)[nH]2)c1
remaining binding (cell-free assay, competition with immobilised ligand; 1 µM): 100%

Nc1ncnc2occ(-c3ccc(NC(=O)Nc4cc(C(F)(F)F)ccc4F)cc3)c12
remaining signal (cell-free assay, inhibitor; 20 µM): 76%

CO[C@H]1CC[C@H](CNc2ccc(S(=O)(=O)NC(=O)c3ccc(N4CCN(CC5=C(c6ccc(Cl)cc6)CC(C)(C)CC5)CC4)cc3Oc3cnc4[nH]ccc4c3)cc2[N+](=O)[O-])CC1
remaining binding (cell-free assay, competition with immobilised ligand; 1 µM): 90%

C=CC(=O)Nc1cc(Nc2nccc(Nc3cc(Cl)c(F)cc3C(C)(C)O)n2)c(OC)cc1N1CC[C@@H](N(C)C)C1
inhibition (enzyme activity, inhibitor; 1 µM): -8%
